Calls of active or inactive are those of the source. The rule behind the calls is not given here.
Assays:
[1] = test system: RAW264.7; assay: Antiinflammatory activity in LPS-induced mouse RAW264.7 cells assessed as TNFalpha levels at 2.5 uM pretreated for 2 hrs followed by LPS stimulation and measured after 6 hrs by ELISA (reference value: 4377.1 +/- 318.6 pg/ml); assay type: functional
In short: (§1)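 RAW264.7 murine macrophages (DMEM, 10% serum, 37 °C, 5% CO2) seeded at 5 × 10^5 cells per well, pretreated 2 h with compound at 10, 5, 2.5 or 1.25 μM (DMSO 0.1% v/v), then LPS (E. coli 0127:B8) 100 ng mL−1 added. Supernatant TNF-α or IL-6 read by mouse ELISA kit after 6, 12 and 24 h. Mean ± SD, n = 3, three independent experiments.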

[2] = Cytotoxicity against mouse RAW264.7 cells assessed as cell viability at 10 uM after 48 hrs by MTT assay (reference value: 100%); assay type: cell-based; settings: read-out: Activity
In short: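 RAW264.7 cells seeded at 4 × 10^3 per well, cultured overnight, exposed to compound (DMSO 0.1% v/v) for 48 h. MTT 0.5 mg mL−1 added for 4 h at 37 °C, formazan dissolved in DMSO, OD570 read. Viability relative to medium-only cells set as 100%. Mean ± SD (n = 5), three independent experiments.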

[3] = test system: RAW264.7; assay: Antiinflammatory activity in mouse RAW264.7 cells assessed as inhibition of LPS-induced NO production pretreated for 2 hrs followed by LPS stimulation measured after 24 hrs by Griess assay; assay type: functional, cell-based
In short: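 RAW264.7 murine macrophages (DMEM, 10% serum, 37 °C, 5% CO2) seeded at 5 × 10^4 cells/well and cultured 18 h. Compounds tested at 1–100 μM (DMSO 0.1% v/v), with LPS (E. coli 0127:B8) at 100 ng mL−1. Supernatant nitrite read with Griess reagent (10 min, room temperature, OD540).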

[4] = test system: RAW264.7; assay: Antiinflammatory activity in LPS-induced mouse RAW264.7 cells assessed as TNFalpha levels at 10 uM pretreated for 2 hrs followed by LPS stimulation and measured after 24 hrs by ELISA (reference value: 9653.7 +/- 377.3 pg/ml); assay type: functional; in short: as §1
[5] = test system: RAW264.7; assay: Antiinflammatory activity in LPS-induced mouse RAW264.7 cells assessed as TNFalpha levels at 5 uM pretreated for 2 hrs followed by LPS stimulation and measured after 24 hrs by ELISA (reference value: 9653.7 +/- 377.3 pg/ml); assay type: functional; in short: as §1
[6] = test system: RAW264.7; assay: Antiinflammatory activity in LPS-induced mouse RAW264.7 cells assessed as TNFalpha levels at 2.5 uM pretreated for 2 hrs followed by LPS stimulation and measured after 24 hrs by ELISA (reference value: 9653.7 +/- 377.3 pg/ml); assay type: functional; in short: as §1
[7] = test system: Danio rerio; assay: In-vivo antiinflammatory activity in 4 days post fertilized zebrafish larvae harboring coronilla-eGFP/Lyc-dsRed assessed as reduction in macrophage recruitment to wounded tail at 5 to 20 uM measured after 3 to 6 hrs by fluorescence microscopic analysis; assay type: functional, organism-based
In short: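 Double transgenic neutrophil/macrophage reporter larvae (Coronilla-eGFP/Lyc-dsRed), 4 dpf, tail-cut. […] Neutrophils and macrophages gathering at the wound imaged by fluorescence microscopy at 3 and 6 h. 6–8 larvae per group. Uncut larvae serve as blank, untreated cut larvae as control.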

[8] = target: Transcription factor p65 (Mus musculus) (UniProt Q04207); assay: Inhibition of LPS-induced NFkappaB p65 phosphorylation in mouse RAW264.7 cells after 4 hrs by Western blot analysis; assay type: cell-based
In short: (§2)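 RAW264.7 cells at 2 × 10^6 per well given fresh medium with compound (10, 5, 2.5, 1.25 μM) plus LPS 500 ng mL−1 for 4 h. Lysed in IP buffer with 1 mM PMSF, protein by BCA. Run on 12.5% SDS-PAGE and blotted. Phospho and total ERK1/2 (Thr202/Tyr204), p38 (Thr180/Tyr182), IκBα (Ser32/36) and NF-κB p65 detected by ECL. Mean ± SD, n = 3.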

[9] = target: MAP kinase p38 (Mus musculus) (UniProt P47811+O08911+Q9WUI1+Q9Z1B7); assay: Inhibition of LPS-induced p38 MAPK phosphorylation in mouse RAW264.7 cells after 4 hrs by Western blot analysis; assay type: cell-based; in short: as §2
[10] = test system: RAW264.7; assay: Antiinflammatory activity in LPS-induced mouse RAW264.7 cells assessed as IL-6 levels at 10 uM pretreated for 2 hrs followed by LPS stimulation and measured after 12 hrs by ELISA (reference value: 1394 +/- 62.6 pg/ml); assay type: functional; in short: as §1
[11] = test system: RAW264.7; assay: Antiinflammatory activity in LPS-induced mouse RAW264.7 cells assessed as IL-6 levels at 2.5 uM pretreated for 2 hrs followed by LPS stimulation and measured after 6 hrs by ELISA (reference value: 472.3 +/- 25.8 pg/ml); assay type: functional; in short: as §1
[12] = test system: RAW264.7; assay: Antiinflammatory activity in LPS-induced mouse RAW264.7 cells assessed as IL-6 levels at 10 uM pretreated for 2 hrs followed by LPS stimulation and measured after 6 hrs by ELISA (reference value: 472.3 +/- 25.8 pg/ml); assay type: functional; in short: as §1
[13] = test system: RAW264.7; assay: Antiinflammatory activity in LPS-induced mouse RAW264.7 cells assessed as IL-6 levels at 2.5 uM pretreated for 2 hrs followed by LPS stimulation and measured after 12 hrs by ELISA (reference value: 1394 +/- 62.6 pg/ml); assay type: functional; in short: as §1
[14] = test system: RAW264.7; assay: Antiinflammatory activity in LPS-induced mouse RAW264.7 cells assessed as IL-6 levels at 5 uM pretreated for 2 hrs followed by LPS stimulation and measured after 24 hrs by ELISA (reference value: 1966.6 +/- 102.3 pg/ml); assay type: functional; in short: as §1

Sequence of Transcription factor p65 (Mus musculus) (Q04207 whole entry): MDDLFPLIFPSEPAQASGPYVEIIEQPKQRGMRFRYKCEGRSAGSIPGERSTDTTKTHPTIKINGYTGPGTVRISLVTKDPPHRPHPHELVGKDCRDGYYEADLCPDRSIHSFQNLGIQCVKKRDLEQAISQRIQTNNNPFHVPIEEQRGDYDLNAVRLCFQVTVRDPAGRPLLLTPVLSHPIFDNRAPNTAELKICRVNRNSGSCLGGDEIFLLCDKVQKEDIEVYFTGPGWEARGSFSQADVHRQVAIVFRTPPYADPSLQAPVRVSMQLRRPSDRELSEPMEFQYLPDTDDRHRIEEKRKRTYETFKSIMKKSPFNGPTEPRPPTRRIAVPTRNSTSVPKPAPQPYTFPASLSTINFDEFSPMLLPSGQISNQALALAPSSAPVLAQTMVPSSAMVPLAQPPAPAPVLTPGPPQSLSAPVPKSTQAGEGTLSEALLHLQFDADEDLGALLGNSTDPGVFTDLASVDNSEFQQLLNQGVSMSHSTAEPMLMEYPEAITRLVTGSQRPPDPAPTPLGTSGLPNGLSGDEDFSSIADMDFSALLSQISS

Structure (SMILES) | Activity [1] [pg/mL] | viability at 48 h, 10 µM [2] [%] | IC50 [3] [µM] | Activity [4] [pg/mL] | Activity [5] [pg/mL] | Activity [6] [pg/mL] | Activity [7] | inhibition [8] | inhibition [9] | Activity [10] [pg/mL] | Activity [11] [pg/mL] | Activity [12] [pg/mL] | Activity [13] [pg/mL] | Activity [14] [pg/mL]
CC1=C[C@H](O/C=C2/C(=O)O[C@@H]3c4ccccc4C[C@H]23)OC1=O | 4276.9 | 100 | 3.14 | 8660.7 | 9085.5 | 9397.7 | Active | Dose-dependent effect | Dose-dependent effect | 869 | 433.6 | 302.3 | 1267.7 | 1499.2
CC1=C[C@@H](O/C=C2/C(=O)O[C@H]3c4ccccc4C[C@@H]23)OC1=O | 4307.9 | 99.2 | 3.51 | 8796.7 | 9318.5 | 9444.5 | Active | Dose-dependent effect | Dose-dependent effect | 998.2 | 447.9 | 340.6 | 1296 | 1561.1
